Drawing on the RNAGym collection of RNA variant scans (doi:10.1126/science.aae0568), this text covers yeast fitness for 167 variants.

Variants at the floor of the assay were thinned out.

The labels stand for the following.
B1: tRNA (parent)
chain: GUUCCGUUGGCGUAAUGGUAACGCGUCUCCCUCCUAAGGAGAAGACUGCGGGUUCGAGUCCCGUACGGAACG

In the series the parent is B1. Put plainly: yeast fitness relative to wild type (ratio to wild type); higher = fitter; tRNA-Arg(CCU), competitive growth, 37 C, YPD. In a few lines:
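Genotype frequency changes were the basis for Darwinian fitness relative to wild type. The frequencies came from 100-nucleotide paired-end sequencing of gene amplicons from the start population and each end population of pooled yeast strains with tRNA-Arg(CCU) gene variants at the native locus. Competition ran in YPD at 37°C for 24 hours in six replicates, genotypes needed ≥ 100 starting reads, and estimates < 0.5 were set to 0.5.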
As to A21C U28G A43C G52C, the yeast fitness is ≤ 0.5.

A21G U26A C34U G50C C62U: the yeast fitness was ≤ 0.5.

For the variant A21G A36U, the yeast fitness came out at 0.583.

As to A21C A43G G58C, the yeast fitness is ≤ 0.5.

Regarding A21C A43G G58A, the yeast fitness stood at 0.892.

Turning to A21G G56C A65G, the yeast fitness was determined as 0.583.

On to A21C A36C U47A C62G, for which the yeast fitness is ≤ 0.5.

For A21C C22U C31U C33U C62A, the yeast fitness worked out at 0.61.

In the case of A21G C22U A57G, the yeast fitness is 0.614.

For the variant A21G C24U, the yeast fitness stood at 0.989.

Consider A20U U54A, for which the yeast fitness turned out to be 0.699.

Regarding A21G G58C, the yeast fitness came to 1.01.

A21G C27U G56C: the yeast fitness worked out at 0.57.

Turning to A21C C27U U47A, the yeast fitness came to 0.545.

Take A20U U28G U32G C34G: the yeast fitness stood at 0.513.

A21C A45G G63C C66U: the yeast fitness was ≤ 0.5.

For A21G C33G C34G U47A G50A, the yeast fitness is ≤ 0.5.

Turning to A21G C27G C29A G50A, the yeast fitness was ≤ 0.5.

For the variant A21U A36C C60G A65C, the yeast fitness stood at 0.575.

With A20U U47A U53C, the yeast fitness is 0.532.

Regarding A21U A40G A57U C60G G68C, the yeast fitness was ≤ 0.5.

For A21G C22A A40U C61U, the yeast fitness came to 0.507.

Regarding A21G A42C G50A, the yeast fitness was 0.648.

Consider A21G C49U A65C, for which the yeast fitness was determined as 0.747.

On to A21C C30G U54C C55G A70G, for which the yeast fitness was ≤ 0.5.

As to A21G G25A, the yeast fitness turned out to be 1.12.

Turning to A21G C49A U54C A65G, the yeast fitness is ≤ 0.5.

Take A21C C24U U32A C62G G63A: the yeast fitness is ≤ 0.5.

As for A21U A37G G50C G56C, the yeast fitness is ≤ 0.5.

As to A21G C24G C31A G44A, the yeast fitness worked out at 0.571.

Take A21G C61G G67A: the yeast fitness is ≤ 0.5.

Regarding A21G C34U A65C, the yeast fitness is ≤ 0.5.

For the variant A21C G23A G52C A57C, the yeast fitness is ≤ 0.5.

Regarding A21C U26G A65G A69C, the yeast fitness is ≤ 0.5.

Regarding A21G C22A C49A G56C, the yeast fitness was ≤ 0.5.

For A21C G44C, the yeast fitness worked out at 0.627.

With A21G G48C C66U G67C A70G, the yeast fitness is ≤ 0.5.

Regarding A21C C46G C49G, the yeast fitness worked out at 0.655.

Take A21C A40U: the yeast fitness worked out at 0.807.

Consider A21C A40G, for which the yeast fitness amounted to 0.818.

On to A20U U32G U35A C62U A69C, for which the yeast fitness was ≤ 0.5.

Consider A21G G56A G67A, for which the yeast fitness worked out at 0.654.

Take A21C A42U G44C U53C: the yeast fitness is ≤ 0.5.

Turning to A21C C30G C66A, the yeast fitness stood at 0.572.

As to A21G G67U A69C, the yeast fitness was 0.528.

For the variant A21C C46U G67A, the yeast fitness amounted to 0.619.

For the variant A20U U47A A70C, the yeast fitness amounted to 0.536.

A20U U35C G44C: the yeast fitness came to 0.592.

Consider A21G A57U A70U, for which the yeast fitness worked out at 0.582.

As to A21G A57G C66G, the yeast fitness is 0.599.

Consider A21C C46U A65U, for which the yeast fitness came out at 0.556.

Consider A21C C22U G38C A40C, for which the yeast fitness is ≤ 0.5.

With A21G C22U A37U A45G C46G C55A, the yeast fitness is ≤ 0.5.

For A21G A70C, the yeast fitness came out at 0.993.

On to A21C C31U, for which the yeast fitness worked out at 0.733.

As for A21C C31A, the yeast fitness came out at 0.725.

As to A21C A37U A42U C46G U47G, the yeast fitness is 0.534.

For the variant A21G G25C C27G A42C G68C, the yeast fitness is ≤ 0.5.

On to A21C C49A A70G, for which the yeast fitness came out at 0.626.

Consider A21C C30U A43U G48C, for which the yeast fitness was ≤ 0.5.

A21C C29G G51A: the yeast fitness amounted to 0.529.

Take A21C C31G C62U A69G: the yeast fitness was ≤ 0.5.

As to A21C U32A U35C, the yeast fitness was ≤ 0.5.

For the variant A21C C24U U32A G41A C62G, the yeast fitness was ≤ 0.5.

On to A21C A45C C49U C55G G56C, for which the yeast fitness was ≤ 0.5.

For the variant A21C C27U, the yeast fitness stood at 0.774.

With A21C C27G, the yeast fitness amounted to 0.537.

Take A20U U28C A69C: the yeast fitness was determined as 0.699.

Regarding A21C C27A C33U, the yeast fitness stood at 0.906.

On to A21C A37G C49A C60G C66A, for which the yeast fitness is ≤ 0.5.

Consider A21G A40G A42U U59G, for which the yeast fitness was ≤ 0.5.

Consider A21G A36G A40C A42C, for which the yeast fitness was ≤ 0.5.

A21G G25A G39C C62U: the yeast fitness was ≤ 0.5.

For the variant A21G U64A, the yeast fitness is 0.877.

In the case of A21G C22U C46U G56C, the yeast fitness was ≤ 0.5.

As to A21G C29A C46U U59C, the yeast fitness was ≤ 0.5.

Take A21G C33A C55A A65C A70C: the yeast fitness is ≤ 0.5.

Regarding A21G A43U G58C U59C, the yeast fitness is 0.67.

Regarding A21C G25A C30A A37U C66A, the yeast fitness was ≤ 0.5.

As to A21G C27U C61G A65U, the yeast fitness is ≤ 0.5.

As for A21U A40U A45U, the yeast fitness is 0.625.

Regarding A20U U28G U32G C34G C66U, the yeast fitness is ≤ 0.5.

For the variant A21C A45C, the yeast fitness amounted to 0.73.

Consider A21G U26C A40U C49U, for which the yeast fitness is ≤ 0.5.

As for A21G G67C, the yeast fitness turned out to be 0.865.

Take A21G G67A: the yeast fitness turned out to be 0.956.

Regarding A21G C49A G56A, the yeast fitness worked out at 0.533.

Consider A21G G23C C31U C34G A43G A45C G67C, for which the yeast fitness is ≤ 0.5.

Regarding A21C G23U C62U A65G, the yeast fitness is ≤ 0.5.

With A21C C29A G41A U54A, the yeast fitness is ≤ 0.5.

Take A21C U32C C34A: the yeast fitness is ≤ 0.5.

For the variant A21C C22G G38C G51C, the yeast fitness was ≤ 0.5.

Take A21C A37C A69U: the yeast fitness is ≤ 0.5.

For the variant A21C C22G A70C, the yeast fitness is ≤ 0.5.

For A21C G25C U26G C62A, the yeast fitness was ≤ 0.5.

For A21C C22G G38C, the yeast fitness came out at 0.52.

On to A21G C34U G63U, for which the yeast fitness is ≤ 0.5.

For A21C C33G G39A, the yeast fitness was ≤ 0.5.

As to A21C C22U, the yeast fitness is 0.664.

As for A21C C22G, the yeast fitness came out at 0.564.

In the case of A21C G44C G50A A57G G68C, the yeast fitness is ≤ 0.5.

As to A21C C27G U28A C29U C34U, the yeast fitness amounted to 0.525.

For the variant A21U A36G C49A, the yeast fitness is ≤ 0.5.

Take A21G C27U A70G: the yeast fitness is 0.792.

Turning to A21C C27G G39C, the yeast fitness was ≤ 0.5.

As to A21C C29U A45U, the yeast fitness is 0.521.

A21C C34A G38A A45U: the yeast fitness was found to be 0.546.

With A21G C30A C31U A57G A65U A69U, the yeast fitness was ≤ 0.5.

For A21G C22G C49U G51A, the yeast fitness stood at 0.603.

As to A21G C29A A69C, the yeast fitness was ≤ 0.5.

As to A21C C22A C60U, the yeast fitness is ≤ 0.5.

Turning to A21G A42G, the yeast fitness came out at 0.714.

Take A21G G23A C27U: the yeast fitness came to 0.75.

In the case of A21G C49G G56C, the yeast fitness is ≤ 0.5.

As to A21C C31A C33G A45G G48A, the yeast fitness came out at 0.579.

Regarding A21G C22A A40U, the yeast fitness was ≤ 0.5.

As for A21U A36G, the yeast fitness worked out at 0.804.

Take A21U A36C: the yeast fitness is ≤ 0.5.

For the variant A21G C34G C55G, the yeast fitness was ≤ 0.5.

With A21G C24G A37U, the yeast fitness turned out to be 0.573.

With A21G C29G C62U, the yeast fitness amounted to 0.651.

As for A21G C29G C46U C60U G67C, the yeast fitness is ≤ 0.5.

Regarding A21G G39C A69C, the yeast fitness came to 0.536.

Regarding A21C A42G A69C A70G, the yeast fitness turned out to be 0.543.

As for A21C C34U C66U, the yeast fitness was ≤ 0.5.

Turning to A21G C55U, the yeast fitness amounted to 0.704.

With A21C U28G C33U C34U A43U G50A A69C, the yeast fitness was ≤ 0.5.

In the case of A21G C22G U53C C55G, the yeast fitness came to 0.698.

Consider A21G G38C, for which the yeast fitness worked out at 0.674.

Take A21G C34G A42U: the yeast fitness is ≤ 0.5.

With A21C C61G C62G, the yeast fitness was ≤ 0.5.

For the variant A21G C22A G56A A65C, the yeast fitness came out at 0.528.

A21G G50C G52C: the yeast fitness is ≤ 0.5.

Turning to A21C C46U A69C, the yeast fitness worked out at 0.668.

For the variant A21C U28A G50A, the yeast fitness is ≤ 0.5.

Regarding A20U U32A C66U, the yeast fitness was determined as 0.554.

Turning to A21G G39A, the yeast fitness turned out to be 0.809.

Take A21C C27U A57G: the yeast fitness stood at 0.79.

A21C C34G A36G C46A: the yeast fitness amounted to 0.586.

Consider A21G C30A, for which the yeast fitness came to 1.

Regarding A21G A45G C46G A70U, the yeast fitness is ≤ 0.5.

Take A21C C24G U32A A42C A65U: the yeast fitness came out at 0.543.

For the variant A21G A57C, the yeast fitness was 0.709.

A21G U32C C34G: the yeast fitness is ≤ 0.5.

Consider A21C C62U G68C, for which the yeast fitness was found to be 0.601.

For A21C C62A, the yeast fitness worked out at 0.788.

On to A21C C62U, for which the yeast fitness worked out at 0.798.

Turning to A21C C62G, the yeast fitness turned out to be 0.723.

A21G G25A G48C C62A: the yeast fitness was ≤ 0.5.

As for A21C C22U C31U C33U, the yeast fitness is ≤ 0.5.

Regarding A21G U59A A69G, the yeast fitness is ≤ 0.5.

Regarding A21C U32C, the yeast fitness amounted to 0.864.

As for A21C C34A A37G, the yeast fitness was 0.513.

Take A21C G23U G48C: the yeast fitness was ≤ 0.5.

Regarding A21C G56A, the yeast fitness worked out at 0.946.

Turning to A21C C27U G58C C62G, the yeast fitness was ≤ 0.5.

Turning to A21C C46U, the yeast fitness was found to be 0.909.

Take A21C C27A C49G: the yeast fitness is 0.54.

For the variant A20U U28C, the yeast fitness was 0.934.

On to A21G C22U C30G G51A A69U, for which the yeast fitness is 0.551.

A21G U35G A37G A42G: the yeast fitness was ≤ 0.5.

As to A21U A36U G58A, the yeast fitness is ≤ 0.5.

Turning to A21G C30A C55A, the yeast fitness was ≤ 0.5.

On to A21G U35C A36U A40U C55U A57C, for which the yeast fitness is ≤ 0.5.

Regarding A21G U32A U47A, the yeast fitness was 0.556.

Consider A21G C61G C66G, for which the yeast fitness was ≤ 0.5.

On to A21C G68C A69U, for which the yeast fitness was ≤ 0.5.
